Laboratory results taken from ChEMBL document CHEMBL4251594, “Design and synthesis of sulfonamidophenylethylureas as novel cardiac myosin activator” (Eur J Med Chem, 2018).

Columns and labels:
Bos taurus = organism: Bos taurus; assay: Activation of actin-stimulated bovine cardiac myosin S1 fragment ATPase activity in sarcomere at 10 uM after 10 mins by spectrophotometric analysis relative to control
Rattus norvegicus [1] = assay: Positive inotropic activity in Sprague-Dawley rat heart assessed as increase in ejection fraction at 2 to 16 ug/kg/min infused for 3 mins by echocardiographic analysis; format: functional
How it was run: (§1)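 Seven-week-old male Sprague-Dawley rats; dosing via internal jugular vein central line, infused at 0, 2, 4, 8 and 16 µg/kg/min for 3 minutes from a 40 µg/mL final solution (concentration checked by HPLC against three standards). M-mode echocardiography at baseline and 16 µg/kg/min with a 25 MHz transducer; percent rise in LV fractional shortening and ejection fraction.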

Rattus norvegicus [2] = assay: Positive inotropic activity in Sprague-Dawley rat heart assessed as increase in left ventricle fractional shortening at 2 to 16 ug/kg/min infused for 3 mins by echocardiographic analysis; format: functional; how it was run: as §1
Gallus gallus = organism: Gallus gallus; assay: Activation of actin-stimulated chicken gizzard smooth muscle myosin S1 fragment ATPase activity at 100 uM after 10 mins by spectrophotometric analysis relative to control
Oryctolagus cuniculus = organism: Oryctolagus cuniculus; assay: Activation of actin-stimulated rabbit skeletal muscle myosin S1 fragment ATPase activity at 100 uM after 10 mins by spectrophotometric analysis relative to control
Cardiac muscle cell [3] = assay: Positive inotropic activity in Sprague-Dawley rat ventricular myocytes assessed as change in ventricular cell contractility by measuring cell shortening at 5 uM; format: functional
[4] = Aqueous solubility of the compound in water; format: physicochemical; conditions: buffer
Cardiac muscle cell [5] = assay: Positive inotropic activity in Sprague-Dawley rat ventricular myocytes assessed as change in ventricular cell contractility by measuring cell shortening at 1 uM; format: functional

SMILES | Activity (Bos taurus) [%] | further results
COc1ccc(S(N)(=O)=O)c(CCNC(=O)NCCCc2ccccc2)c1 | 29.4 | –
COc1ccc(CCNC(=O)NCCCCc2ccccc2)cc1OC | 32.5 | –
CN(C)S(=O)(=O)c1ccc(C2CCN(C(=O)NCCCc3ccccc3)CC2)cc1 | 85.1 | –
COc1ccc(CCCNC(=O)NCCc2ccc(OC)c(OC)c2)cc1 | 38.4 | –
O=C(NCCCc1ccccc1)NCCc1ccc([N+](=O)[O-])cc1 | 56.2 | –
CN(C)S(=O)(=O)c1ccc(C2CCN(C(=O)NCc3ccccc3)CC2)cc1 | 36.9 | –
Nc1ccc(CCNC(=O)NCCCc2ccccc2)cc1 | 55.2 | Activity (Rattus norvegicus [1]): 4.16%; Activity (Rattus norvegicus [2]): 6.37%
NS(=O)(=O)c1ccc(CCNC(=O)NCCCCc2ccccc2)cc1 | 36.6 | –
CN(C)S(=O)(=O)c1ccc(CNC(=O)NCCCc2ccccc2)cc1 | 34.5 | –
Cc1ccc2c(c1)C(=O)[C@]1(O)CCN(c3ccccc3)C1=N2 | – | Activity (Gallus gallus): -35.7%; Activity (Oryctolagus cuniculus): -50.7%
NS(=O)(=O)c1ccc(CCNC(=O)NCCCc2ccc(Cl)cc2)cc1 | 37.9 | –
CN(C)S(=O)(=O)c1ccc(CCCNC(=O)NCc2ccccc2)cc1 | 20.8 | –
O=C(NCCCc1ccc(F)cc1)NCc1ccccc1 | 9.5 | –
CC(C)N(CCc1ccc(S(=O)(=O)N(C)C)cc1)C(=O)NCCCc1ccccc1 | 38.1 | –
CC(C)N(CCc1ccc(S(=O)(=O)N(C)C)cc1)C(=O)N(C)CCCc1ccccc1 | 40.6 | –
NS(=O)(=O)c1ccc(CCNC(=O)NCCCc2ccc(F)cc2)cc1 | 19.1 | –
COc1ccc(CNC(=O)NCCCc2ccccc2)cc1 | 25.4 | –
COc1ccc(CCNC(=O)NCCCc2ccccc2)cc1OC | 122 | Activity (Cardiac muscle cell [3]): 22.2%; Activity (Rattus norvegicus [1]): 15.87%; Activity (Gallus gallus): 4.3%; Activity (Oryctolagus cuniculus): -2.4%; Activity (Rattus norvegicus [2]): 23.97%
CN(C)S(=O)(=O)c1ccc(C2CCN(C(=O)NCCc3ccccc3)CC2)cc1 | 32.6 | –
CN(C)c1ccc(CCNC(=O)NCCCc2ccccc2)cc1 | 45.3 | –
CC(C)c1ccc(CCNC(=O)NCCCc2ccccc2)cc1 | 33.3 | –
NS(=O)(=O)c1ccc(CNC(=O)NCCCc2ccccc2)cc1 | 39.6 | –
O=C(NCCCc1ccccc1)NCCc1ccccc1 | 51.1 | Activity (Cardiac muscle cell [3]): 20.8%; Activity (Rattus norvegicus [1]): 12.15%; Activity (Gallus gallus): -4.7%; Activity (Oryctolagus cuniculus): -2.1%; Activity (Rattus norvegicus [2]): 18.9%
Cc1ccc(CCNC(=O)NCCCc2ccccc2)cc1 | 73.8 | solubility [4]: Insoluble

SMILES | Activity (Bos taurus) [%] | further results
O=C(NCCCc1ccccc1)NCCc1ccc(Cl)cc1Cl | 37.3 | –
NS(=O)(=O)c1ccc(NC(=O)NCCCc2ccccc2)cc1 | 31.8 | –
O=C(NCCCc1ccccc1)NCCc1ccc(C(=O)O)cc1 | 40.6 | –
O=C(NCCCc1ccccc1)NCCc1ccccc1F | 65.4 | Activity (Rattus norvegicus [1]): 8.76%; Activity (Rattus norvegicus [2]): 12.52%
CN(C)S(=O)(=O)c1ccc(CNC(=O)N2CCC(c3ccccc3)CC2)cc1 | 27.6 | –
COc1ccc(CCNC(=O)NCCCc2ccccc2)cc1 | 40 | –
COc1cccc(CCNC(=O)NCCCc2ccccc2)c1 | 35 | –
NS(=O)(=O)c1ccc(CCNC(=O)NCCCc2ccccc2)cc1 | 41.9 | Activity (Rattus norvegicus [1]): 7.23%; Activity (Rattus norvegicus [2]): 11.24%
CCN(CCc1ccc(S(=O)(=O)N(C)C)cc1)C(=O)NCCCc1ccccc1 | 39.5 | –
COc1ccccc1CCNC(=O)NCCCc1ccccc1 | 95.1 | Activity (Cardiac muscle cell [3]): 19.7%; Activity (Rattus norvegicus [1]): 13.58%; Activity (Gallus gallus): 5.3%; Activity (Oryctolagus cuniculus): 3.5%; Activity (Rattus norvegicus [2]): 20.47%
COc1ccc(CNC(=O)NCCCc2ccccc2)cc1OC | 38.8 | –
O=C(NCCCc1ccccc1)NCc1ccccc1 | 53.3 | Activity (Cardiac muscle cell [3]): 25.3%; Activity (Rattus norvegicus [1]): 18.27%; Activity (Gallus gallus): -3.7%; Activity (Oryctolagus cuniculus): 1.4%; Activity (Rattus norvegicus [2]): 30.04%
CN(CCc1ccc(S(=O)(=O)N(C)C)cc1)C(=O)NCCCc1ccccc1 | 52.3 | Activity (Rattus norvegicus [1]): 24.19%; Activity (Rattus norvegicus [2]): 38.96%
CN(C)S(=O)(=O)c1ccc(CCNC(=O)NCCCc2ccccc2)cc1 | 91.6 | Activity (Cardiac muscle cell [3]): 47.9%; Activity (Rattus norvegicus [1]): 11.55%; Activity (Gallus gallus): -1.9%; Activity (Oryctolagus cuniculus): -3.8%; Activity (Rattus norvegicus [2]): 17.62%
CN(CCCc1ccccc1)C(=O)N(C)CCc1ccc(S(=O)(=O)N(C)C)cc1 | 69 | Activity (Rattus norvegicus [1]): 0.27%; Activity (Rattus norvegicus [2]): 0.46%
CN(C)S(=O)(=O)c1ccc(CCNC(=O)NCCCc2ccc(F)cc2)cc1 | 20.6 | –
CN(C)S(=O)(=O)c1ccc(CCNC(=O)N2CCC(c3ccccc3)CC2)cc1 | 40.7 | –
CCN(CCCc1ccccc1)C(=O)N(CC)CCc1ccc(S(=O)(=O)N(C)C)cc1 | 30.3 | –
CN(CCCc1ccccc1)C(=O)NCCc1ccc(S(=O)(=O)N(C)C)cc1 | 47.6 | Activity (Rattus norvegicus [1]): 15.47%; Activity (Rattus norvegicus [2]): 23.19%
O=C(NCCCc1ccccc1)NCCc1ccc(F)cc1 | 38.6 | –
COc1ccc(CCCNC(=O)NCc2ccccc2)cc1 | 30.5 | –
O=C(NCCCc1ccccc1)NCCc1ccc(Cl)cc1 | 31 | –
COc1ccc(CCCNC(=O)NCCc2ccc(S(N)(=O)=O)cc2)cc1 | 34.8 | –
COC(=O)N1CCN(Cc2cccc(NC(=O)Nc3ccc(C)nc3)c2F)CC1 [OMECAMTIV MECARBIL] | 58 | Activity (Rattus norvegicus [1]): 13.35%; Activity (Gallus gallus): -5.5%; Activity (Oryctolagus cuniculus): 2.8%; Activity (Rattus norvegicus [2]): 20.32%; Activity (Cardiac muscle cell [5]): 33.8%
